Data: ChEMBL document CHEMBL4382192, “Discovery of a potent dual ALK and EGFR T790M inhibitor” (Eur J Med Chem, 2017)

Experiments:
[1] = Cmax in mouse at 2 mg/kg, iv; assay type: ADME, organism-based; design: dose 2 mg/kg, route intravenous; settings: in vivo
[2] = Oral bioavailability in mouse at 10 mg/kg; assay type: ADME, organism-based; settings: in vivo
[3] = test system: Tyrosine-protein kinase ABL1 (Homo sapiens), P00519 [E255K]; assay: Binding affinity to human phosphorylated ABL1 E255K mutant (S229 to K512 residues) expressed in mammalian expression system assessed as residual binding level at 1 uM by Kinomescan method relative to control
How it was run: (§1)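 Kinome-wide selectivity panel run by the KINOMEscan method, with the test compound at a single concentration of 1 μM. Wild-type and mutant kinases were profiled in the same screen.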

[4] = test system: Tyrosine-protein kinase ABL1 (Homo sapiens), P00519 [F317I]; assay: Binding affinity to human phosphorylated ABL1 F317I mutant (S229 to K512 residues) expressed in mammalian expression system assessed as residual binding level at 1 uM by Kinomescan method relative to control; how it was run: as §1
[5] = biological target: Mitogen-activated protein kinase kinase kinase 5 (Homo sapiens) (UniProt Q99683); assay: Binding affinity to wild-type human partial length ASK1 (E648 to S964 residues) expressed in bacterial expression system assessed as residual binding level at 1 uM by Kinomescan method relative to control
Sequence of Mitogen-activated protein kinase kinase kinase 5 (Homo sapiens) (Q99683 whole entry, the tested form may be a part): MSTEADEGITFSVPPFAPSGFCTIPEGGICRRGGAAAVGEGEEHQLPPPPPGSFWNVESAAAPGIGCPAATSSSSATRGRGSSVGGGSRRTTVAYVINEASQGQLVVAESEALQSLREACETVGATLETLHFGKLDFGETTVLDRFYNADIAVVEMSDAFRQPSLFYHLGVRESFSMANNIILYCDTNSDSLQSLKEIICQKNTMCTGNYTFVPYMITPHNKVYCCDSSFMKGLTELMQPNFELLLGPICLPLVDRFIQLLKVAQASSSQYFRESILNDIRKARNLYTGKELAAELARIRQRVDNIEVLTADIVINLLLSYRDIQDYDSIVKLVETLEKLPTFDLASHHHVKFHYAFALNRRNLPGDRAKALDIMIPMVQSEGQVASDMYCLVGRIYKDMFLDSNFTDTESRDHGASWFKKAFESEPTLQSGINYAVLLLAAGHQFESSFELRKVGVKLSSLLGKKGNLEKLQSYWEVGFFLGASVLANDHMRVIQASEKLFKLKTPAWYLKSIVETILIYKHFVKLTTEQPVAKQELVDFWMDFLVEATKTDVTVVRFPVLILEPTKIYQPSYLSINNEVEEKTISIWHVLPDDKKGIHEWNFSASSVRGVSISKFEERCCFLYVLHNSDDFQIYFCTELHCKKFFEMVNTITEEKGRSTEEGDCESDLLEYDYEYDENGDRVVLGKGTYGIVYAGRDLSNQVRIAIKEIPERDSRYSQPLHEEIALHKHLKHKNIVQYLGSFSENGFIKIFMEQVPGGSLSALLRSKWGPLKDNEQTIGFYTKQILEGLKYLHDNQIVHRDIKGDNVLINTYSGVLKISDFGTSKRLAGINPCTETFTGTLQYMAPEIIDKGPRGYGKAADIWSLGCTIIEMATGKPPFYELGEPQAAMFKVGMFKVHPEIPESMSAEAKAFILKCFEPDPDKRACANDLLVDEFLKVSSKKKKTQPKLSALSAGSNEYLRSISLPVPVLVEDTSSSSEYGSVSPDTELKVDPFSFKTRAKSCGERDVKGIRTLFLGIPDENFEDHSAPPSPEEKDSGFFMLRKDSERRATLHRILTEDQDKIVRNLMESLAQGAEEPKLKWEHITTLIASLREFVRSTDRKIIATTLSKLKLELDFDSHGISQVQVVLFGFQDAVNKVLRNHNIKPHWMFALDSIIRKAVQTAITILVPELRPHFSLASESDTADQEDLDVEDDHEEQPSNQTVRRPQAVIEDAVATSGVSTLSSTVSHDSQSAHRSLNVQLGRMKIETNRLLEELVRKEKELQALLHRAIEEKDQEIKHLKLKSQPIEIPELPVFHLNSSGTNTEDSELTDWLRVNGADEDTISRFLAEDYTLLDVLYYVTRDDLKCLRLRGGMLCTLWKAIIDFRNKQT

[6] = biological target: Tyrosine-protein kinase Blk (Homo sapiens, UniProt P51451); assay: Binding affinity to wild-type human partial length BLK (G211 to L503 residues) expressed in bacterial expression system assessed as residual binding level at 1 uM by Kinomescan method relative to control
[7] = biological target: Serine/threonine-protein kinase BRSK1 (Homo sapiens) (UniProt Q8TDC3); assay: Binding affinity to wild-type human partial length BRSK1 (M1 to E754 residues) expressed in bacterial expression system assessed as residual binding level at 1 uM by Kinomescan method relative to control
[8] = biological target: Cyclin-dependent kinase 11B (Homo sapiens) (UniProt P21127); assay: Binding affinity to wild-type human partial length CDC2L1 (P353 to G692 residues) expressed in bacterial expression system assessed as residual binding level at 1 uM by Kinomescan method relative to control
Sequence of Cyclin-dependent kinase 11B (Homo sapiens) (P21127 whole entry, the tested form may be a part): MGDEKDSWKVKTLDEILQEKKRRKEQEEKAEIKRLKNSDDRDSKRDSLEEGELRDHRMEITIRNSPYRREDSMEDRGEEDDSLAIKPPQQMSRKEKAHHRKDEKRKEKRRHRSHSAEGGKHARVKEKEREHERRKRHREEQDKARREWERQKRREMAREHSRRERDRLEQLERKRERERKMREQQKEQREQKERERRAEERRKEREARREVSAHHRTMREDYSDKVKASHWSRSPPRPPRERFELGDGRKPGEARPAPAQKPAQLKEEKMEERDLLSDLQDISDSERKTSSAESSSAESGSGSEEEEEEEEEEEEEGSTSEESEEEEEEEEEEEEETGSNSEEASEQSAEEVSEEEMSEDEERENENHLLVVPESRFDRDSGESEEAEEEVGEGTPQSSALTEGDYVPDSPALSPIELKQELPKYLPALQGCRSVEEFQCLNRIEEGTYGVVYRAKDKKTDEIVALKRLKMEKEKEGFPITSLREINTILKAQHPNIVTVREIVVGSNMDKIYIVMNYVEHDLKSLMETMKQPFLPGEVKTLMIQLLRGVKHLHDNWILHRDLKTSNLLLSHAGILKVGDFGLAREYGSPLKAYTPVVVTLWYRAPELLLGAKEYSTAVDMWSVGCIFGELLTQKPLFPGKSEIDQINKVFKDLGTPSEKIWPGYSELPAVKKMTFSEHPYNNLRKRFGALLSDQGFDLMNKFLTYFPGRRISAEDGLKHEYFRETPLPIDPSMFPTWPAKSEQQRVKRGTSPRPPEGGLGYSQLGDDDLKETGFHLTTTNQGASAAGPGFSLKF

[9] = biological target: Dual specificity protein kinase CLK2 (Homo sapiens) (UniProt P49760); assay: Binding affinity to wild-type human partial length CLK2 (D144 to R498 residues) expressed in bacterial expression system assessed as residual binding level at 1 uM by Kinomescan method relative to control
[10] = biological target: Megakaryocyte-associated tyrosine-protein kinase (Homo sapiens) (UniProt P42679); assay: Binding affinity to wild-type human full length CTK (M43 to P508 residues) expressed in mammalian expression system assessed as residual binding level at 1 uM by Kinomescan method relative to control
[11] = biological target: Serine/threonine-protein kinase DCLK1 (Homo sapiens) (UniProt O15075); assay: Binding affinity to wild-type human partial length DCAMKL1 (L270 to A662 residues) expressed in mammalian expression system assessed as residual binding level at 1 uM by Kinomescan method relative to control
[12] = test system: Epidermal growth factor receptor (Homo sapiens), P00533 [G719S]; assay: Binding affinity to human partial length EGFR G719S mutant (R669 to V1011 residues) expressed in bacterial expression system assessed as residual binding level at 1 uM by Kinomescan method relative to control; how it was run: as §1
[13] = biological target: Mitogen-activated protein kinase 4 (Homo sapiens) (UniProt P31152); assay: Binding affinity to wild-type human partial length ERK4 (M1 to L365 residues) expressed in bacterial expression system assessed as residual binding level at 1 uM by Kinomescan method relative to control
[14] = biological target: Fibroblast growth factor receptor 1 (Homo sapiens) (UniProt P11362); assay: Binding affinity to wild-type human partial length FGFR1 (P357 to V669 residues) expressed in bacterial expression system assessed as residual binding level at 1 uM by Kinomescan method relative to control
[15] = biological target: Tyrosine-protein kinase FRK (Homo sapiens) (UniProt P42685); assay: Binding affinity to wild-type human partial length FRK (A215 to F503 residues) expressed in bacterial expression system assessed as residual binding level at 1 uM by Kinomescan method relative to control
[16] = biological target: Hormonally up-regulated neu tumor-associated kinase (Homo sapiens) (UniProt P57058); assay: Binding affinity to wild-type human partial length HUNK (A31 to K354 residues) expressed in bacterial expression system assessed as residual binding level at 1 uM by Kinomescan method relative to control
[17] = biological target: Mitogen-activated protein kinase 10 (Homo sapiens) (UniProt P53779); assay: Binding affinity to wild-type human partial length JNK3 (V28 to Q422 residues) expressed in mammalian expression system assessed as residual binding level at 1 uM by Kinomescan method relative to control
[18] = biological target: MAP kinase-interacting serine/threonine-protein kinase 2 (Homo sapiens) (UniProt Q9HBH9); assay: Binding affinity to wild-type human partial length MKNK2 (G63 to S388 residues) expressed in mammalian expression system assessed as residual binding level at 1 uM by Kinomescan method relative to control
[19] = biological target: Myosin light chain kinase 2, skeletal/cardiac muscle (Homo sapiens) (UniProt Q9H1R3); assay: Binding affinity to wild-type human partial length MYLK2 (D258 to K570 residues) expressed in bacterial expression system assessed as residual binding level at 1 uM by Kinomescan method relative to control
Sequence of Myosin light chain kinase 2, skeletal/cardiac muscle (Homo sapiens) (Q9H1R3 whole entry, the tested form may be a part): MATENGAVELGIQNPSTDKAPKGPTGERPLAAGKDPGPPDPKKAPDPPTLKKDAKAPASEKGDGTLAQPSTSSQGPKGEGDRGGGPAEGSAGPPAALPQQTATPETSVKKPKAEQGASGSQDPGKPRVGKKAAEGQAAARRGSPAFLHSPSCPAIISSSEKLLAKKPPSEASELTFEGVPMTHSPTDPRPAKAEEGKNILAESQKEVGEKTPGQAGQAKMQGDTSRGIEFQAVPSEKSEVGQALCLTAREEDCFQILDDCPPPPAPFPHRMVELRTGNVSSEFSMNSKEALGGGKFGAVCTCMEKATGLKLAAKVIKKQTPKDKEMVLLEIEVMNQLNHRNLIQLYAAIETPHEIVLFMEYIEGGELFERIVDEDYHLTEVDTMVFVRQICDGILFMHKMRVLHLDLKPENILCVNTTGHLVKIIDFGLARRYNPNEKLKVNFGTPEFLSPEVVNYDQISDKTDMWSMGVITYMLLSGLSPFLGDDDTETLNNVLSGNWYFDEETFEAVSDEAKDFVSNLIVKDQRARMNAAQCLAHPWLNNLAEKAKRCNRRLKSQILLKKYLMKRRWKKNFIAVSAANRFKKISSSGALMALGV

[20] = biological target: Serine/threonine-protein kinase Nek3 (Homo sapiens) (UniProt P51956); assay: Binding affinity to wild-type human full length NEK3 (M1 to R506 residues) expressed in mammalian expression system assessed as residual binding level at 1 uM by Kinomescan method relative to control
How it was run: (§2)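 Single-point kinome-wide KINOMEscan binding panel, test compound at 1 μM, run by the provider's standard protocol.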

[21] = biological target: Cyclin-dependent kinase 18 (Homo sapiens) (UniProt Q07002); assay: Binding affinity to wild-type human full length PCTK3 (M3 to F474 residues) expressed in bacterial expression system assessed as residual binding level at 1 uM by Kinomescan method relative to control; how it was run: as §2
[22] = biological target: 1-phosphatidylinositol 3-phosphate 5-kinase (Homo sapiens) (UniProt Q9Y2I7); assay: Binding affinity to wild-type human partial length PIKFYVE (F1512 to C2098 residues) expressed in mammalian expression system assessed as residual binding level at 1 uM by Kinomescan method relative to control
[23] = biological target: STE20-like serine/threonine-protein kinase (Homo sapiens, UniProt Q9H2G2); assay: Binding affinity to wild-type human partial length SLK (S14 to A307 residues) expressed in bacterial expression system assessed as residual binding level at 1 uM by Kinomescan method relative to control
Sequence of STE20-like serine/threonine-protein kinase (Q9H2G2 whole entry, looked up, the tested form may be a part): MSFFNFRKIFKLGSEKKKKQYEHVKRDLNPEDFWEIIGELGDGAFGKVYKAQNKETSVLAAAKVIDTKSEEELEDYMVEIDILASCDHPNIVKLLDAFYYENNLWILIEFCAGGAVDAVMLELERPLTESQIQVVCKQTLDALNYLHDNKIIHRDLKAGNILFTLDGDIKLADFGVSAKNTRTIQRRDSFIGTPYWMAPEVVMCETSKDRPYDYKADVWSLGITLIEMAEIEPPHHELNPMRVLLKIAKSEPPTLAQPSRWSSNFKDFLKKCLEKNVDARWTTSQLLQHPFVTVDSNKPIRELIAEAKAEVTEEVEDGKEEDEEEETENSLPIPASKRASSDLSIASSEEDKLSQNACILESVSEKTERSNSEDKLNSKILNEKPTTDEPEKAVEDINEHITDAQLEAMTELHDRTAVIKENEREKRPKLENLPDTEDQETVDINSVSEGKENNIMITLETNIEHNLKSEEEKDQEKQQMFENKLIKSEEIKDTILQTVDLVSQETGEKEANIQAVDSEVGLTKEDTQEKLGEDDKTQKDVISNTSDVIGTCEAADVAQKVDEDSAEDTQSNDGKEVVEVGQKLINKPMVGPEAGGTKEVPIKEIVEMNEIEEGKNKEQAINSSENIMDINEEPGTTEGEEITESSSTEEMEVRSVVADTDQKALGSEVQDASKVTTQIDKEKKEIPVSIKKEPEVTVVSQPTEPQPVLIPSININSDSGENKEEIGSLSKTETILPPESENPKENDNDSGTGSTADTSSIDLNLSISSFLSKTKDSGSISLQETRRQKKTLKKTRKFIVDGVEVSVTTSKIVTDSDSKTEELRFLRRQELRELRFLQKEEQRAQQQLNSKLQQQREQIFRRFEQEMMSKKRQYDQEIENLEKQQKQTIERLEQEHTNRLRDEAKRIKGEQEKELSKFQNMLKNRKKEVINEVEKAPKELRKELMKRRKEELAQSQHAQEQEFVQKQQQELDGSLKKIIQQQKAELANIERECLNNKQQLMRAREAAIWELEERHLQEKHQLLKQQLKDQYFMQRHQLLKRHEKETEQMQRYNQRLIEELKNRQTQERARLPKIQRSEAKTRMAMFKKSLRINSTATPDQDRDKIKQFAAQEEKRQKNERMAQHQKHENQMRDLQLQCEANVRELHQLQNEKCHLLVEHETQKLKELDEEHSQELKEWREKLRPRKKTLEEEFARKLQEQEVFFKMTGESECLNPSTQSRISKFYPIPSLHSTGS

[24] = biological target: SRSF protein kinase 3 (Homo sapiens) (UniProt Q9UPE1); assay: Binding affinity to wild-type human partial length SRPK3 (P41 to P567 residues) expressed in bacterial expression system assessed as residual binding level at 1 uM by Kinomescan method relative to control
[25] = biological target: Serine/threonine-protein kinase TNNI3K (Homo sapiens) (UniProt Q59H18); assay: Binding affinity to wild-type human full length TNNI3K (M1 to S835 residues) expressed in bacterial expression system assessed as residual binding level at 1 uM by Kinomescan method relative to control
Sequence of Serine/threonine-protein kinase TNNI3K (Homo sapiens) (Q59H18 whole entry, the tested form may be a part): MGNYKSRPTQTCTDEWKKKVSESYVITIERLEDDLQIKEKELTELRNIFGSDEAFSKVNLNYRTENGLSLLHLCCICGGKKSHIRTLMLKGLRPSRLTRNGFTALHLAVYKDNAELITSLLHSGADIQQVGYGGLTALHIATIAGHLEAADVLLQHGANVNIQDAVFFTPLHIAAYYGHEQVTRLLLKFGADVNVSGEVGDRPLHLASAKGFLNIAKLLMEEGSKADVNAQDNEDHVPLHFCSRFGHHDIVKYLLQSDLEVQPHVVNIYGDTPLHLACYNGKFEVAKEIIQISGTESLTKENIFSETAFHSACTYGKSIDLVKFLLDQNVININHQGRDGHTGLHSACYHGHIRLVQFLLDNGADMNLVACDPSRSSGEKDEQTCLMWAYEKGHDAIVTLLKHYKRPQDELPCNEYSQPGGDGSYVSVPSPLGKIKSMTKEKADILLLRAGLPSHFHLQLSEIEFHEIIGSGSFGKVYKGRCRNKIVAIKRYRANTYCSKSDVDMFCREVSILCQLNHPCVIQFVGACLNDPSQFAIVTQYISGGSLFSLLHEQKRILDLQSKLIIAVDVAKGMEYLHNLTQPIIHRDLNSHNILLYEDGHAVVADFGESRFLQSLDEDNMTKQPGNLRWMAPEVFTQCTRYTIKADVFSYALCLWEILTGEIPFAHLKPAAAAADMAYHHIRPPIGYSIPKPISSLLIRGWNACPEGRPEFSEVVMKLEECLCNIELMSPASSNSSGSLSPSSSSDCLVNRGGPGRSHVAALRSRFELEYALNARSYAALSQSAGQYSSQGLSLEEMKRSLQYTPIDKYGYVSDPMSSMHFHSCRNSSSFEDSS

`C=CC(=O)Nc1cc(Nc2ncc(Cl)c(Nc3ccccc3S(=O)(=O)C(C)C)n2)c(OC)cc1N(C)CCN(C)C` showed a Cmax [1] of 882 ng/mL, a bioavailability [2] of 24% and an Activity [3] of 12%. For the same compound, the Activity [4] was 2.8%, the Activity [5] was 100% and the Activity [6] was 0.05%. It also gave an Activity [7] of 49%, an Activity [8] of 75% and an Activity [9] of 1.7%. For the same compound, the Activity [10] was 98%, the Activity [11] was 14% and the Activity [12] was 0%. It also gave an Activity [13] of 82%, an Activity [14] of 3.7% and an Activity [15] of 5.9%. For the same compound, the Activity [16] was 39%, the Activity [17] was 82% and the Activity [18] was 26%. For the same compound, the Activity [19] was 77%, the Activity [20] was 67% and the Activity [21] was 77%. It also gave an Activity [22] of 100%, an Activity [23] of 0% and an Activity [24] of 77%. For the same compound, the Activity [25] was 100%.
